Experimental findings from PubChem BioAssay AID624316 (Broad Institute, 2012) are described below.

Values joined by “and” are separate entries in the source; they are usually repeats but may differ in a detail not shown here. Equal entries are not always repeated. Active and inactive are the calls of the source.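 The calls were made as follows: active = compounds lowering reporter light with a fitted AC50 at or below twice their top valid dose; inconclusive = flat partial inhibition or an unreliable curve fit; inactive = the rest.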

The assay deals with SK-MEL-5 TRPM1 promoter luciferase reporter, 24 h. Put plainly: TRPM1 promoter luciferase signal reduction, dose response, MITF inhibitor project, cell-based, SK-MEL-5, dry powder samples, set 4 (AID 624316). The method, boiled down:
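incubation = compound added 24 h post-plating, 24 h exposure at 37 °C | test system = SK-MEL-5 melanoma line stably carrying TRPM1 promoter–luciferase reporter | medium = phenol-red-free DMEM, 10% FBS | dosing = compounds pinned into wells as DMSO solutions | technique = luciferase luminescence with SteadyGlo, 5 min room temperature | benchmarks = parthenolide as positive control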
One may read the AC50 as the midpoint of the concentration-response curve, whichever way the signal moves. For the molecule `COc1ccc(C2=C(NC(=O)c3ccc4ccccc4c3)C(=O)c3ccccc3C2=O)cc1`, the AC50 was > 70 µM (inactive).

On to `O=C(NC1=C(N2CCOCC2)C(=O)c2ccccc2C1=O)c1ccccc1`, for which the AC50 is 6 µM.

With `O=C(NC1=C(N2CCN(c3ccccc3)CC2)C(=O)c2ccccc2C1=O)c1ccccc1`, the AC50 was 15 µM.

`O=C1C(NS(=O)(=O)c2ccc(Br)cc2)=C(c2ccc(OC(F)(F)F)cc2)C(=O)c2ccccc21`: the AC50 is 12 µM.

`CC(=O)N(C)C1=C(N2CCN(C)CC2)C(=O)c2ccccc2C1=O`: the AC50 is 0.372 µM.

Turning to `C=C1C(=O)OC2C1CC/C(C)=C\CCC1(C)OC21` (stereo unspecified), the half-maximal activity concentration (AC50) was 4.91 µM.

As to `O=C(CNc1cccc2ccccc12)N/N=C/c1ccc([N+](=O)[O-])o1`, the AC50 was 1.67 µM.

As to `O=C1C(Nc2ccccc2)=C(N2CCOCC2)C(=O)c2ccccc21`, the AC50 is 5.81 µM and 4.63 µM.

Consider `CN1CCN(C2=C(NC(=O)c3ccccc3)C(=O)c3ccccc3C2=O)CC1`, for which the AC50 is 0.508 µM.

As for `COc1ccc(C2=C(NC(=O)c3ccc(Cl)cc3)C(=O)c3ccccc3C2=O)cc1`, the concentration at half-maximal activity (AC50) was 16.4 µM.

For the molecule `C=CCNC1=C(NCCCN2CCOCC2)C(=O)c2ccccc2C1=O`, the AC50 is 7.39 µM.
